Results on eight compounds are retold here after ChEMBL document CHEMBL1255401, “Penicillin sulfone inhibitors of class D beta-lactamases” (Antimicrob Agents Chemother, 2010).

The nature of assay [1]: Activity of Beta-lactamase OXA-1 expressed in Escherichia coli BL21 (DE3). The method, boiled down:
(§1)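 OXA-1 from E. coli BL21(DE3) with pET 12a(+) blaOXA-1, IPTG-induced (0.2 mM), released with lysozyme/EDTA, purified by preparative isoelectric focusing. Continuous spectrophotometric hydrolysis assays of oxacillin, ampicillin, nitrocefin and cephaloridine at room temperature in 50 mM sodium phosphate with 20 mM bicarbonate, run in triplicate. Initial rates versus substrate concentration fitted to give kcat, Km and kcat/Km.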

The nature of assay [2]: Ratio of Kcat to Km for Beta-lactamase OXA-1 expressed in Escherichia coli BL21 (DE3). The method, boiled down:
as §1

For assay [3], the system named is Escherichia coli. As to the kind of experiment: Antibacterial activity against Escherichia coli DH10B harboring RGN238 plasmid containing Beta-lactamase OXA-1 at 4 ug/ml in presence of increasing concentrations of piperacillin by broth agar dilution assay. The class given is functional. The method, boiled down:
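Lysogeny broth agar dilution MIC on E. coli DH10B carrying plasmid RGN238 with blaOXA-1. Piperacillin tested at increasing concentrations with the inhibitor held at a constant 4 μg/ml. Plates inoculated by Steers replicator with 10 μl of a diluted overnight culture containing 10^4 CFU.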
Background: In agar dilution the substance is mixed into plates at graded concentrations.

The nature of assay [4]: Inhibition of Beta-lactamase OXA-17 expressed in Escherichia coli BL21 (DE3) by nitrocefin hydrolysis assay. The gist of the method: (§2)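 Competition assay at room temperature in 50 mM sodium phosphate with 20 mM bicarbonate, run in triplicate. Enzyme at 11 nM, reporter substrate 50 μM nitrocefin, inhibitor at 4 μM to 9 mM depending on inhibitor and enzyme. Initial velocities taken immediately after mixing, 1/v plotted against [I] and fitted linearly. Ki obtained as y-intercept divided by slope.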

Assay [5] is described as follows: Inhibition of Beta-lactamase OXA-24/40 expressed in Escherichia coli BL21 (DE3) by nitrocefin hydrolysis assay. The gist of the method: as §2
A short description of assay [6]: Inhibition of Beta-lactamase OXA-14 expressed in Escherichia coli BL21 (DE3) by nitrocefin hydrolysis assay. The method, boiled down: as §2
Assay [7] can be described thus: Inhibition of Beta-lactamase OXA-10 expressed in Escherichia coli BL21 (DE3) by nitrocefin hydrolysis assay. The gist of the method:
as §2

The nature of assay [8]: Inhibition of Beta-lactamase OXA-1 expressed in Escherichia coli BL21 (DE3) by nitrocefin hydrolysis assay. The gist of the method: as §2

In the case of `Cc1onc(-c2ccccc2)c1C(=O)N[C@@H]1C(=O)N2[C@@H]1SC(C)(C)[C@@H]2C(=O)O`, in assay [1], the Km (as a rule, the substrate concentration at which the rate is half of its maximum) is 31 µM; the kcat – broadly, the number of substrate molecules converted per active site and unit of time at saturation – stood at 577 s⁻¹. Further, in assay [2], the kcat/Km (as a rule, the turnover number divided by the Michaelis constant) turned out to be 1.9e+07 M⁻¹ s⁻¹.

With `C[C@]1(COC(=O)Cc2ccc(O)c(O)c2)[C@H](C(=O)O)N2C(=O)/C(=C/c3ccccn3)[C@H]2S1(=O)=O`, the MIC (usually the lowest concentration found to suppress growth) in assay [3] amounted to 128 µg/mL. Besides, the Ki (as a rule, the equilibrium dissociation constant of an inhibitor or competing ligand from its target) in assay [4] worked out at 0.2 µM; in assay [5] it was 0.65 µM; in assay [6], 1.4 µM; in assay [7], 8 µM; in assay [8], 0.7 µM.

In the case of `O=C(Cc1cccs1)N[C@@H]1C(=O)N2C(C(=O)[O-])=C(C[n+]3ccccc3)CS[C@H]12`, in assay [1], the Km came out at 80 µM and the kcat worked out at 16 s⁻¹. Further, the kcat/Km in assay [2] amounted to 210000 M⁻¹ s⁻¹.

Take `CC(=O)OC[C@@]1(C)[C@H](C(=O)O)N2C(=O)/C(=C/c3ccccn3)[C@H]2S1(=O)=O`: the Ki is 0.87 µM in assay [4]; 2.4 µM in assay [5]; 4 µM in assay [6]; 17 µM in assay [7]; 1.4 µM in assay [8].

For the compound `C[C@]1(Cn2ccnn2)[C@H](C(=O)O)N2C(=O)C[C@H]2S1(=O)=O` [TAZOBACTAM], the MIC in assay [3] came to 512 µg/mL. The Ki came to 40 µM in assay [4]; 271 µM in assay [5]; 30 µM in assay [6]; 170 µM in assay [7]; 585 µM in assay [8].

Consider `O=C(O)[C@H]1/C(=C/CO)O[C@@H]2CC(=O)N21` [CLAVULANIC ACID], for which the Ki in assay [4] was determined as 45 µM; in assay [5], 51 µM; in assay [6] it was 19 µM; in assay [7], 104 µM; in assay [8], 195 µM.

`CC1(C)S[C@@H]2[C@H](NC(=O)[C@H](N)c3ccccc3)C(=O)N2[C@H]1C(=O)O`: in assay [1], the Km is 64 µM and the kcat was determined as 357 s⁻¹. In addition, the kcat/Km in assay [2] is 6e+06 M⁻¹ s⁻¹.

With `O=C(Cc1cccs1)N[C@@H]1C(=O)N2C(C(=O)O)=C(/C=C/c3ccc([N+](=O)[O-])cc3[N+](=O)[O-])CS[C@H]12`, in assay [1], the Km was found to be 9 µM and the kcat came to 94 s⁻¹. The kcat/Km in assay [2] worked out at 1e+07 M⁻¹ s⁻¹.
